Experimental data taken from ChEMBL document CHEMBL5036331 (J Med Chem, 2021).
Converted amounts (≈) assume the structure as drawn. The source made the active and inactive calls. The rule behind the calls is not given here.

Experiments:
Cytochrome P450 2E1 = Cytochrome P450 2E1 (Homo sapiens, UniProt P05181); assay: Inhibition of CYP2E1 in human liver microsomes using chlorzoxazone as substrate by LC-MS/MS analysis; assay type: ADME
[1] = Aqueous solubility of the compound at pH 6.5 for 24 hrs by HPLC-MS/MS; assay type: physicochemical
[2] = Efflux ratio of apparent permeability across basolateral to apical side over apical to basolateral side in human Caco2 cells at 2 uM incubated for 2 hrs; settings: Caco-2
Cytochrome P450 1A2 [3] = target: T1, Cytochrome P450 1A2 (Homo sapiens, UniProt P05177); assay: Inhibition of CYP1A2 in human liver microsomes using phenacetin as substrate by LC-MS/MS analysis; assay type: ADME; settings: read-out: INH
T1 sequence (P05177 whole entry): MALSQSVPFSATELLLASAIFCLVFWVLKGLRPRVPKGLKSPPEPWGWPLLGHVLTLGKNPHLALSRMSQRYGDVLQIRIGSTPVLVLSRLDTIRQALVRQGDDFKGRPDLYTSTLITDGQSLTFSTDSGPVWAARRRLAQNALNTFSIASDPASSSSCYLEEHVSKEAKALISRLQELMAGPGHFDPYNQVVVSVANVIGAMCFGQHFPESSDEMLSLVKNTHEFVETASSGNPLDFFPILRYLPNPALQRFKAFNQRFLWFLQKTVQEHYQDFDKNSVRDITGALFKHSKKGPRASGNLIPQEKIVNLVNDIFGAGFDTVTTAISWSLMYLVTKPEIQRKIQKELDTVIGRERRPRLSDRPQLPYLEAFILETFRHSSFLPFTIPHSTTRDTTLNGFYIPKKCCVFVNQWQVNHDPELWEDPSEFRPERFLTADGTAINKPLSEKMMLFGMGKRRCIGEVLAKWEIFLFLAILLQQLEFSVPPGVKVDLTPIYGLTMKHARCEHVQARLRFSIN

A2780 = assay: cells; assay type: functional, cell-based; settings: Homo sapiens, A2780, 96 h
MOLM-13 = assay: cells; assay type: functional, cell-based; settings: Homo sapiens, MOLM-13, 96 h
[4] = Clearance in Wistar-Han rat Liver microsomes at 1 uM measured for 2 to 90 mins by LC-MS/MS; assay type: ADME, Microsome; settings: time 2-90 min
Cytochrome P450 1A2 [5] = target: T1, Cytochrome P450 1A2; assay: Induction of CYP1A2 in human hepatocytes by LC-MS/MS analysis; assay type: ADME, cell-based, Hepatocyte
[6] = Clearance in Wistar-Han rat hepatocytes at 1 uM measured for 2 to 90 mins by LC-MS/MS; assay type: ADME, cell-based, Hepatocyte; settings: Wistar-Han, time 2-90 min
Cytochrome P450 2D6 = Cytochrome P450 2D6 (Homo sapiens, UniProt P10635); assay: Inhibition of CYP2D6 in human liver microsomes using dextromethorphan as substrate by LC-MS/MS analysis; assay type: ADME; settings: read-out: INH
MV4-11 [7] = assay: Antitumor activity against human MV4-11 cells xenografted in rat assessed as inhibition of tumor growth at 12 mg/kg, po administered for 15 days; assay type: functional, organism-based; settings: time 15.0 day
In short: (§1)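 Rat MV4-11 xenograft, oral dosing at 12 mg/kg daily for 15 days. Tumor growth was monitored during treatment and for a further 30 days without treatment.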

[8] = Ratio of drug level in Wistar-Han rat blood to plasma; settings: blood and plasma
MV4-11 [9] = assay: Antitumor activity against human MV4-11 cells xenografted in rat assessed as inhibition of tumor growth at 12 mg/kg, po administered for 15 days measured after without treatment for additional 30 days; assay type: functional, organism-based; settings: time 15.0 day; in short: as §1
Cytochrome P450 2C19 = Cytochrome P450 2C19 (Homo sapiens, UniProt P33261); assay: Inhibition of CYP2C19 in human liver microsomes using (S)-mephenytoin as substrate by LC-MS/MS analysis; assay type: ADME; settings: read-out: INH
Cytochrome P450 2A6 = target: T2, Cytochrome P450 2A6 (Homo sapiens, UniProt P11509); assay: Inhibition of CYP2A6 in human liver microsomes using coumarin as substrate by LC-MS/MS analysis; assay type: ADME
T2 sequence (P11509 whole entry): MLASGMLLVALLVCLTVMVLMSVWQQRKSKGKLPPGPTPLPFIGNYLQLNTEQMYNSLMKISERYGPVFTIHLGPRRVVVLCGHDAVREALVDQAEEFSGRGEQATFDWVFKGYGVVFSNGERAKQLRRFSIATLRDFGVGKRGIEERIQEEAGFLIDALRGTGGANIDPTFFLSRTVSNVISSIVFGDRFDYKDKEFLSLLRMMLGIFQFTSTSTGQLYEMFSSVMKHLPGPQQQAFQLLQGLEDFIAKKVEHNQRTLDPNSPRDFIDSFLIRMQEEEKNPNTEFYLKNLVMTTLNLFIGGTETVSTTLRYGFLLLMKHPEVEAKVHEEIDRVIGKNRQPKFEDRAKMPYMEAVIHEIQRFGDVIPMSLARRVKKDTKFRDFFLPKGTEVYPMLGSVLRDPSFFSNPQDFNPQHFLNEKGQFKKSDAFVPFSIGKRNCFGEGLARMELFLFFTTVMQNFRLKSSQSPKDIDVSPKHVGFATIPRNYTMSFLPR

[10] = Volume of distribution at steady state in Wistar-Han rat blood at 0.3 to 0.5 mg/kg, iv measured upto 24 hrs by HPLC with LC-MS/MS; assay type: ADME, organism-based; settings: dose 0.3-0.5 mg/kg, read-out: Vdss
Cytochrome P450 3A4 = Cytochrome P450 3A4 (Homo sapiens, UniProt P08684); assay: Inhibition of CYP3A4 in human liver microsomes using midazolam/testosterone as substrate by LC-MS/MS analysis; assay type: ADME; settings: read-out: INH
[11] = Aqueous solubility of the compound at pH 4 for 24 hrs by HPLC-MS/MS; assay type: physicochemical
[12] = Clearance in Wistar-Han rat blood at 0.3 to 0.5 mg/kg, iv measured upto 24 hrs by HPLC with LC-MS/MS; assay type: ADME, organism-based; settings: dose 0.3-0.5 mg/kg
Cytochrome P450 2B6 = target: T3, Cytochrome P450 2B6 (Homo sapiens, UniProt P20813); assay: Inhibition of CYP2B6 in human liver microsomes using bupropion as substrate by LC-MS/MS analysis; assay type: ADME
T3 sequence (P20813 whole entry): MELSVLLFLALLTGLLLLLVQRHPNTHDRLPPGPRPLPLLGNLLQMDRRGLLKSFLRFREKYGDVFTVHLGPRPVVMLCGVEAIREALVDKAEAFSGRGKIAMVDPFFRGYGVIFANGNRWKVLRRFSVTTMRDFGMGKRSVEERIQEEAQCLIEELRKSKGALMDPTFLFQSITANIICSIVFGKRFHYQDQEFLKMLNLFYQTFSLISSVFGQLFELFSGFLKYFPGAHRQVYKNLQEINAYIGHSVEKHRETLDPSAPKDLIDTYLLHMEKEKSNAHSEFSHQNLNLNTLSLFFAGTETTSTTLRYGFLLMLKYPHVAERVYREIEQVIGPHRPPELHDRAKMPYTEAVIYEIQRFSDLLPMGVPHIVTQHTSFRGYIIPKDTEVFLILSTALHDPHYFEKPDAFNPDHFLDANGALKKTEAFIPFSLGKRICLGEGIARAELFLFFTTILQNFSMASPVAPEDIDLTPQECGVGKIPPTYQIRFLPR

[13] = Apparent permeability of the compound across apical side to basolateral side in human CaCo-2 cells at 2 uM incubated for 2 hrs; assay type: ADME, cell-based
In short: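 Caco-2 monolayers with TEER of at least 400 Ω·cm². Compound (predissolved in DMSO) added apically or basolaterally at a final 2 μM and incubated 2 h at 37 °C, in triplicate. Both compartments were sampled before and after, MeOH-precipitated and analysed by LC–MS/MS. Papp = (Vr/P0)(1/S)(P2/t).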

Cytochrome P450 2C8 = target: T4, Cytochrome P450 2C8 (Homo sapiens, UniProt P10632); assay: Inhibition of CYP2C8 in human liver microsomes using amodiaquine as substrate by LC-MS/MS analysis; assay type: ADME; settings: read-out: INH
T4 sequence (P10632 whole entry): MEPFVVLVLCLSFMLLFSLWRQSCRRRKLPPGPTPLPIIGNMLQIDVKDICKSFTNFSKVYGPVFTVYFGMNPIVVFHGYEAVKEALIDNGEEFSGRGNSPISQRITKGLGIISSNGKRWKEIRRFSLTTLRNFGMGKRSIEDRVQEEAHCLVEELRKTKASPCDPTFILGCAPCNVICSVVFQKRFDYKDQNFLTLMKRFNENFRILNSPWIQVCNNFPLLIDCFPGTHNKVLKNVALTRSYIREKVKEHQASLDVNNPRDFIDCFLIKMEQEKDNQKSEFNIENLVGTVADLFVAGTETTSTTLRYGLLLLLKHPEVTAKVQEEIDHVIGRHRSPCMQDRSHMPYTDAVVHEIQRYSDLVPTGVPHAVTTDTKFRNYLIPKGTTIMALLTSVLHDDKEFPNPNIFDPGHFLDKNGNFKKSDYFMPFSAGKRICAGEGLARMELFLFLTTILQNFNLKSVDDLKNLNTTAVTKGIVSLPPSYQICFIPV

Cytochrome P450 2C9 = Cytochrome P450 2C9 (Homo sapiens, UniProt P11712); assay: Inhibition of CYP2C9 in human liver microsomes using diclofenac as substrate by LC-MS/MS analysis; assay type: ADME; settings: read-out: INH
[14] = Metabolic stability in Wistar-Han rat hepatocytes at 1 uM measured for 2 to 90 mins by LC-MS/MS; assay type: ADME, cell-based, Hepatocyte; settings: time 2-90 min
[15] = Half life in Wistar-Han rat blood at 0.3 to 0.5 mg/kg, iv measured upto 24 hrs by HPLC with LC-MS/MS; assay type: ADME, organism-based; settings: dose 0.3-0.5 mg/kg

Cytochrome P450 2C19, sequence (P33261 whole entry): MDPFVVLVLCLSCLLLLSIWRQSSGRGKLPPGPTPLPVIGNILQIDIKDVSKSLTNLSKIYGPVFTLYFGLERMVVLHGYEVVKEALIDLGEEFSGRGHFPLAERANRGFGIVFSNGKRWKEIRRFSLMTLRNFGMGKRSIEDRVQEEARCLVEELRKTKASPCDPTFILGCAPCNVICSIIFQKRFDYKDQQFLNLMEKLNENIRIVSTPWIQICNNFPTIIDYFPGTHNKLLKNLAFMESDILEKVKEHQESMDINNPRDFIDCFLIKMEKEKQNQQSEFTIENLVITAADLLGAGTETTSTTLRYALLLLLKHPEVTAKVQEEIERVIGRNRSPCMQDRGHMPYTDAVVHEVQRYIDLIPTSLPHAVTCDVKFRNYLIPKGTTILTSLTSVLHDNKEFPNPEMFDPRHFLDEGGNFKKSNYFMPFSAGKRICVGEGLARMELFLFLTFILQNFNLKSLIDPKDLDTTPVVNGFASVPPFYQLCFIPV
Cytochrome P450 2E1, sequence (P05181 whole entry): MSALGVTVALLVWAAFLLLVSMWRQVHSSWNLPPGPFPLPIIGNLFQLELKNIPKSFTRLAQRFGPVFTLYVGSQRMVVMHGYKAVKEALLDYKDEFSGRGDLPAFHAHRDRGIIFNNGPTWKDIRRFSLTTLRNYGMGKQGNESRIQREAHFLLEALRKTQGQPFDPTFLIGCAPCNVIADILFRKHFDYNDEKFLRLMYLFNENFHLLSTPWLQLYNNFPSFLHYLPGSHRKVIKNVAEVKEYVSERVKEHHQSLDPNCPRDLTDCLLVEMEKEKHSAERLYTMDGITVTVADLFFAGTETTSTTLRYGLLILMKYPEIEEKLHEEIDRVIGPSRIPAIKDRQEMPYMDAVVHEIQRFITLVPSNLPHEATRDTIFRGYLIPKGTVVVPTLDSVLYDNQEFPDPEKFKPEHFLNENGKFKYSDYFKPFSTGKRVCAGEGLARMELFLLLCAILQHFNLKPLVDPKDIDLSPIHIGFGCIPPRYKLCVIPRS
Cytochrome P450 2D6, sequence (P10635 whole entry): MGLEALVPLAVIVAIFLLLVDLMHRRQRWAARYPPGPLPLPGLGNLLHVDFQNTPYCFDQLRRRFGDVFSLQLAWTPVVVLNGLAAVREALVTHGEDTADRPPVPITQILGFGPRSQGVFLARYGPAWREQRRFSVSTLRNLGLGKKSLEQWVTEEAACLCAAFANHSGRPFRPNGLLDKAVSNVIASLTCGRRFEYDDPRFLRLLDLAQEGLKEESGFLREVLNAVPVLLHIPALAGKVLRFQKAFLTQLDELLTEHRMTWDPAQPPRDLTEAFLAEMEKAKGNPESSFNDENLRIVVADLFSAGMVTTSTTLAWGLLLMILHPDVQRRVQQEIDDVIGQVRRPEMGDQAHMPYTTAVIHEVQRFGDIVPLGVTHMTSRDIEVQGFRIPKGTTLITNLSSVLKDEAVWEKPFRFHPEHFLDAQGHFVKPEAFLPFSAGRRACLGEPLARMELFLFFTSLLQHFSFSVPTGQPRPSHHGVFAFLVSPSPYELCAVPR
Cytochrome P450 3A4, sequence (P08684 whole entry): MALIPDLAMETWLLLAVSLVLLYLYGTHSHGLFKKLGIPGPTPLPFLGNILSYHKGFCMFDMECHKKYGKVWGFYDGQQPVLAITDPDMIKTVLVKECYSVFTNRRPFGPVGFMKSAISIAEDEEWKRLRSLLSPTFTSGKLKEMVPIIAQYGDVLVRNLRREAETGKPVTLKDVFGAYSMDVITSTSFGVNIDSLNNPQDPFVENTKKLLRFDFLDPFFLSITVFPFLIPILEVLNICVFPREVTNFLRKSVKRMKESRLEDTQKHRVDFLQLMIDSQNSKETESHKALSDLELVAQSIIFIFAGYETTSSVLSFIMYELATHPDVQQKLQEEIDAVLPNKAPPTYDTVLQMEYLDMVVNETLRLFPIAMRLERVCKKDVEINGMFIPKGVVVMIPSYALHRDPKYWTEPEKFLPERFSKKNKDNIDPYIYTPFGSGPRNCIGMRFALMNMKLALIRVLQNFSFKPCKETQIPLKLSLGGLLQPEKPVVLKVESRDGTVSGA
Cytochrome P450 2C9, sequence (P11712 whole entry): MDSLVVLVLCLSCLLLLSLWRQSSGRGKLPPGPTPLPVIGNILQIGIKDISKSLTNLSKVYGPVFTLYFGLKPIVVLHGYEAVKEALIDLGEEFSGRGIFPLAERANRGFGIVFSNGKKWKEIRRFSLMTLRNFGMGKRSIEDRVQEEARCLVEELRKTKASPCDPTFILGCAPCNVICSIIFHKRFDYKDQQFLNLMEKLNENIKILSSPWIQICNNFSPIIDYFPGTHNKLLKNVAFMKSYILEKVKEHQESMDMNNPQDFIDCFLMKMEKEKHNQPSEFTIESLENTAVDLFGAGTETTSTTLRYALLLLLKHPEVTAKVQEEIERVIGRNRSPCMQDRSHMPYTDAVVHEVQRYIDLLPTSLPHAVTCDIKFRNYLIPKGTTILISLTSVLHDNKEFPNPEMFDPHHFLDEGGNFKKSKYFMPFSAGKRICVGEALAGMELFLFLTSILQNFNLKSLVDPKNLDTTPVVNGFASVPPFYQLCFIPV

COc1cc(F)ccc1-c1ncnc(Nc2cccc(CS(C)(=N)=O)c2)n1 (configuration not stated)
INH (Cytochrome P450 2E1): > 20 µM
solubility at 24 h [1]: 479 µg/mL (≈ 1240 µM)
efflux ratio at 2 h, 2 µM [2]: 6.1
IC50 (Cytochrome P450 1A2 [3]): > 20000 nM
IC50 (A2780): 380 nM
IC50 (MOLM-13): 310 nM
CLH [4]: 2.5 mL/min/kg
Activity (Cytochrome P450 1A2 [5]): Not Active
CLhep predicted at 1 µM [6]: 2.83 mL/min/kg
IC50 (Cytochrome P450 2D6): > 20000 nM
Activity (MV4-11 [7]): Active
blood plasma ratio [8]: 1.1
Activity (MV4-11 [9]): inactive
IC50 (Cytochrome P450 2C19): > 20000 nM
INH (Cytochrome P450 2A6): > 20 µM
Vd [10]: 1 L/kg
IC50 (Cytochrome P450 3A4): > 20000 nM
solubility at 24 h [11]: 309 µg/mL (≈ 798 µM)
clearance [12]: 18.3 mL/min/kg
INH (Cytochrome P450 2B6): > 20 µM
Papp A→B at 2 h, 2 µM [13]: 3.5 ×10⁻⁶ cm/s
IC50 (Cytochrome P450 2C8): > 20000 nM
IC50 (Cytochrome P450 2C9): > 20000 nM

COc1cc(F)ccc1-c1cc(Nc2cc(CS(C)(=N)=O)ccn2)ncn1 (configuration not stated)
solubility at 24 h [1]: 2 µg/mL (≈ 5.16 µM)
efflux ratio at 2 h, 2 µM [2]: 9.3
IC50 (A2780): 126 nM
IC50 (MOLM-13): 80 nM
solubility at 24 h [11]: 43 µg/mL (≈ 111 µM)
Papp A→B at 2 h, 2 µM [13]: 2.6 ×10⁻⁶ cm/s

COc1cc(F)ccc1-c1nc(Nc2cc(F)c(F)c(CS(C)(=O)=NC#N)c2)ncc1F (configuration not stated)
solubility at 24 h [1]: 0.2 µg/mL (≈ 0.43 µM)
IC50 (A2780): 37 nM
CLhep predicted at 1 µM [6]: 55 mL/min/kg
Stability [14]: Unstable

COc1cc(F)ccc1-c1nc(Nc2cc(F)cc(CS(C)(=N)=N)c2)ncc1F
half-life [15]: 36 min
solubility at 24 h [1]: 155 µg/mL (≈ 368 µM)
IC50 (A2780): 184 nM
CLhep predicted at 1 µM [6]: 35 mL/min/kg
Vd [10]: 2.2 L/kg
clearance [12]: 55 mL/min/kg
Papp A→B at 2 h, 2 µM [13]: 5 ×10⁻⁶ cm/s

COc1cc(F)ccc1-c1cc(Nc2cc(C[S@](C)(=N)=O)ccn2)ncc1F
IC50 (A2780): 52 nM
IC50 (MOLM-13): 42 nM

COc1cc(CS(C)(=N)=O)cc(Nc2ncc(F)c(-c3ccc(F)cc3OC)n2)c1 (configuration not stated)
solubility at 24 h [1]: 5 µg/mL (≈ 11.5 µM)
CLhep predicted at 1 µM [6]: 38.3 mL/min/kg

COc1cc(F)ccc1-c1nc(Nc2cc(F)cc(CS(=N)(=O)CCCN)c2)ncc1F (configuration not stated)
solubility at 24 h [1]: 294 µg/mL (≈ 632 µM)
IC50 (A2780): 226 nM
CLhep predicted at 1 µM [6]: 18.3 mL/min/kg
